This is an account of results in ChEMBL document CHEMBL1126839, “Imidazol-1-yl and pyridin-3-yl derivatives of 4-phenyl-1,4-dihydropyridines combining Ca2+ antagonism and thromboxane A2 synthase inhibition” (J Med Chem, 1993).

Experiment [1] is filed under the species Cavia porcellus. Put plainly: Inhibition of K+ induced contractions of the isolated guinea pig ileum. The experiment is classed as functional.
In experiment [2] the target is T1, Thromboxane-A synthase (Rattus norvegicus, UniProt P49430).
T1 sequence (P49430 whole entry): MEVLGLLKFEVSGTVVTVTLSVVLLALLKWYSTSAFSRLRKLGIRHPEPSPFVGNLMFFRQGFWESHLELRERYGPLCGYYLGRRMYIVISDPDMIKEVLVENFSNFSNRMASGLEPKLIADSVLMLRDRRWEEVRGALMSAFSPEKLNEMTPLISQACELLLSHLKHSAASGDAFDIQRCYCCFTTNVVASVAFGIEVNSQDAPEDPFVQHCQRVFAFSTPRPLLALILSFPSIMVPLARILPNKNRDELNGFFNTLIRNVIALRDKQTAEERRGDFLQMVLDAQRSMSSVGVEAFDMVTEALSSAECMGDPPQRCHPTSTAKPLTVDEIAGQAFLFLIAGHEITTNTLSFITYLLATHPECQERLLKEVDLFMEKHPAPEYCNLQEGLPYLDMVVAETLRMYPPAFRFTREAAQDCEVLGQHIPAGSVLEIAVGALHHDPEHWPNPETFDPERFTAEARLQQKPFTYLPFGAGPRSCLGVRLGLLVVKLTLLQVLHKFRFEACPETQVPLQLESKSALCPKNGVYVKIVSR
Description: In vitro inhibition of thromboxane B2 production in rat whole blood. Format: functional, tissue-based.

For experiment [3], the species on record is Cavia porcellus. Description: Tested for [Ca2+] antagonism in guinea pig atria. Format: functional. In a few lines:
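Male guinea pig (0.5–0.8 kg) spontaneously beating atria in oxygenated (95% O2/5% CO2) Locke solution at 37 °C under 1 g preload, rested 60 min. Compounds added cumulatively with 30 min contact per concentration. Isometric contraction recorded; IC25 from computerized regression analysis.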

The species entered for experiment [4] is Cavia porcellus. Description: Tested for [Ca2+] antagonism in guinea pig ileum. The experiment is classed as functional. In a few lines: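 Screening preparation under 1 g tension; isometric contractions to 60 mM KCl elicited at 15-min intervals without and with increasing compound concentrations. IC50 (concentration inhibiting the KCl response by 50%) from least-squares regression.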

Experiment [5] is filed under the species Oryctolagus cuniculus. Description: Tested for [Ca2+] antagonism in rabbit renal artery. Format: functional. In a few lines: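 Isolated renal artery under 1 g tension; isometric contractions to 60 mM KCl repeated at 30 min intervals without and with increasing concentrations of test compound or nifedipine as reference. IC50 from the concentration–response.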

The species named for experiment [6] is Cavia porcellus. Description: Tested for [Ca2+] antagonism in guinea pig right ventricle. Format: functional. The conditions noted are these: Heart right ventricle. In a few lines: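 Male guinea pig (0.5–0.8 kg) right ventricular strips (10 × 2 mm) in oxygenated Tyrode at 29 °C, 1 g preload. Electrically paced (3 ms, 2 Hz) for 60 min, depolarized with 22 mM KCl, then contractility restored with 10 μM histamine at 0.2 Hz pacing. Isometric contraction recorded; IC50 from computerized regression analysis.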

In the case of `CCOC(=O)C1=C(C)N=C(C)/C(=C(/O)OCC)C1c1ccccc1-n1ccnc1` (centres undefined), the half-maximal inhibitory concentration (IC50) in experiment [1] is 0.46 µM; in experiment [2], > 1 µM.
For `CO/C(O)=C1\C(C)=NC(C)=C(C(C)=O)C1c1cccc(-n2ccnc2)c1` (centres undefined), in that order: > 10 µM and 0.26 µM.
Regarding `CCO/C(O)=C1\C(C)=NC(C)=C(C(=O)OCCN(C)Cc2ccccc2)C1c1cccc(-n2ccnc2)c1` (centres undefined), the IC50 in experiment [1] turned out to be 0.05 µM; in experiment [2], 0.22 µM.
`CCOC(=O)C1=C(C)N=C(C)/C(=C(/O)OCC)C1c1cccc(-n2ccnc2)c1` (centres undefined) registered a 25% effect concentration (IC25) in experiment [3] of 0.0942 µM. Moreover, the IC50 in experiment [4] is 0.0615 µM; in experiment [1] it was 0.06 µM; in experiment [5] it was 0.111 µM; in experiment [2], 0.17 µM; in experiment [6], 2.15 µM.
In the case of `CCO/C(O)=C1\C(C)=NC(C)=C(C(=O)O)C1c1cccc(-n2ccnc2)c1` (centres undefined), the 50% inhibitory concentration (IC50) in experiment [1] was 1.96 µM; in experiment [2] it was > 1 µM.
With `CCOC(=O)C1=C(C)N=C(C)/C(=C(/O)OCC)C1c1cccc(-c2cccnc2)c1` (centres undefined), the IC50 in experiment [1] was determined as 0.1 µM; in experiment [2], 0.28 µM.
Consider `CC1=NC(C)=C(C(=O)OCC(C)C)C(c2cccc(-c3cccnc3)c2)/C1=C(\O)OCC(C)C` (centres undefined), for which the 50% inhibitory concentration (IC50) was 1.5 µM in experiment [1] and > 1 µM in experiment [2].
As for `CCO/C(O)=C1\C(C)=NC(C)=C(C(=O)OCCN(C)Cc2ccccc2)C1c1cccc(-c2cccnc2)c1` (centres undefined), the IC50 in experiment [1] is 0.06 µM; in experiment [2] it was > 1 µM.
For `CCOC(=O)C1=C(CC)N=C(CC)/C(=C(/O)OCC)C1c1cccc(-n2ccnc2)c1` (centres undefined), in that order: 0.97 µM and > 1 µM.
For `CCO/C(O)=C1\C(COC)=NC(C)=C(C(=O)OC)C1c1cccc(-n2ccnc2)c1` (centres undefined) the same measures were 1.95 µM and 0.4 µM.
Consider `CCOC(=O)C1=C(C)N=C(C)/C(=C(/O)OCC)C1c1cccc(Cn2ccnc2)c1` (centres undefined), for which the IC50 in experiment [1] worked out at 1.67 µM; in experiment [2] it was 0.73 µM.
As to `CCOC(=O)C1=C(C)N=C(C)/C(=C(/O)OCC)C1c1ccc(-n2ccnc2)cc1` (centres undefined), the IC50 in experiment [1] was 23 µM; in experiment [2] it was > 1 µM.
For `CCO/C(O)=C1\C(C)=NC(C)=C(C(=O)OC)C1c1cccc(-n2ccnc2)c1` (centres undefined) the same measures were 0.26 µM and 0.24 µM.
For `COC(=O)C1=C(C)N=C(C)/C(=C(/O)OC)C1c1cccc(-n2ccnc2)c1` (centres undefined), in that order: 0.85 µM and 0.27 µM.
For `CCOC(=O)C1=C(C)N(C)C(C)=C(C(=O)OCC)C1c1cccc(-n2ccnc2)c1` the same measures were 8.84 µM and 0.64 µM.
In the case of `CCOC(=O)c1c(C)nc(C)c(C(=O)OCC)c1-c1cccc(-n2ccnc2)c1`, the IC50 in experiment [1] was > 10 µM; in experiment [2], > 1 µM.
Take `CCO/C(O)=C1\C(COCCN)=NC(C)=C(C(=O)OC)C1c1cccc(-n2ccnc2)c1` (centres undefined): the IC50 in experiment [1] came to 2.37 µM; in experiment [2], 0.3 µM.
In experiment [3], `COC(=O)C1=C(C)NC(C)=C(C(=O)OC)C1c1ccccc1[N+](=O)[O-]` [NIFEDIPINE] gave an IC25 of 0.0315 µM. Moreover, the half-maximal inhibitory concentration (IC50) in experiment [4] was 0.0047 µM; in experiment [1], 0.004 µM; in experiment [5] it was 0.0069 µM; in experiment [2], > 10 µM; in experiment [6] it was 0.0578 µM.
